Screening data (PubChem BioAssay)
KCNQ1 block: inhibitors of human KCNQ1 potassium channel; B-score at 10 µM; 310,000 tested, 1.3% active; CHO-K1 KCNQ1, FluxOR thallium flux fluorescence; hits give high values;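 active = compounds whose thallium flux B-score, printed positive for inhibition, exceeds three library SD while starting fluorescence stays within three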;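 also: channel opened by potassium depolarization with thallium stimulus after 20 min compound exposure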
KCNK3 block: human KCNK3 channel inhibition, primary screen | O14649 | CHO-KCNK3 thallium flux, FluxOR fluorescence; hits give low values | B-score at 10 µM | 340,000 tested, 0.84% active | AID 602410;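 active = B-score under library mean minus 4 SD, starting fluorescence ratio at most library mean plus 5 SD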;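 also: more negative B-score means stronger inhibition of thallium flux through KCNK3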
hERG rescue: hERG (human) protection from proarrhythmic block. Q12809. CHO-hERG, FluxOR thallium flux, dofetilide IC70 present. activation (rescue from dofetilide block), less the hit threshold, % at 10 µM. 310,000 tested, 0.51% active. AID 1511;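 active = activation above the mean of controls blocked by dofetilide plus 5 SD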;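 also: thallium influx through hERG after potassium depolarization seen as dye fluorescence rise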
KCNK9 inh: inhibitors of human KCNK9 two-pore domain potassium channel; Q9NPC2; 310,000 tested, 1.2% active; HEK293 KCNK9, FluxOR thallium flux fluorescence; hits give low values; B-score at 10 µM;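 active = ratio B-score over 3 SD below the library mean, with starting fluorescence within 5 SD of its mean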;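 also: negative B-score means less thallium flux so channel inhibition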
Target sequence (Q9NPC2 whole entry, looked up, the tested form may be a part): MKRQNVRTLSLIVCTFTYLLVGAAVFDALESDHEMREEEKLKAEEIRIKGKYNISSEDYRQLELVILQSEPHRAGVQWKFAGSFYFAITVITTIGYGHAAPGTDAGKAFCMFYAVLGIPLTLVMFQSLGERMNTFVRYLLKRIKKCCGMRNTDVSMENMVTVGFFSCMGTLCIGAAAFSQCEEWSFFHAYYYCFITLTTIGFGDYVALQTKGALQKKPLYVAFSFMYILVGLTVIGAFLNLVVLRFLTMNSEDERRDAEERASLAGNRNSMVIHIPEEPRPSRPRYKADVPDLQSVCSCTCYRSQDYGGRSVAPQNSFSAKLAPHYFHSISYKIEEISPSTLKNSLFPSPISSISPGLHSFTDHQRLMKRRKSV
KCNQ1 pot: potentiators or activators of human KCNQ1 potassium channel | 310,000 tested, 0.35% active | B-score at 10 µM | CHO-K1 KCNQ1, thallium flux FluxOR fluorescence; hits give high values | P51787;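 active = fluorescence ratio B-score, a plate-corrected score, at least three library SD, with initial intensity B-score within 5 SD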
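System: CHO-K1 cells stably expressing KCNQ1 / Medium: assay buffer for compound exposure, DMSO matched across wells / Reagent: thallium- and potassium-containing depolarizing buffer / Compound: one concentration, matched DMSO / Incubation: 20 min compound pretreatment at room temperature / Measured by: kinetic FluxOR fluorescence, 10 s baseline plus 110 s post-stimulus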
KCC2 mod: modulates chloride dependent transport by human KCC2; B-score of Tl+ flux slope (higher = more flux/activation; lower = inhibition) at 10 µM; 190,000 tested, 2.2% active; KCC2 cells, thallium flux FluoZin-2 fluorescence; AID 1456;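 active = thallium flux slope and its plate-corrected score both differing from the plate sample mean at a set confidence after two filtering rounds, in either direction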;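 also: slope of fluorescence scaled to starting intensity during 10 to 20 s after thallium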
The depositor's hits bear a star; ! = repeats disagree. This is a sample that favours compounds with a hit; in the whole collection about 4.1% have one here.

Cc1ccc(NC(=O)C2CCCN2S(=O)(=O)c2ccc3c(c2)CCC(=O)N3)cc1Cl (centres undefined) was read as KCNQ1 block inactive, KCNK3 block inactive, hERG rescue -6.0, KCNK9 inh inactive and KCNQ1 pot inactive.
Screening COc1ccc(-c2c[n+]3c(n2-c2ccccc2)CCCCC3)cc1 returned KCNQ1 block inactive, KCNK3 block inactive, hERG rescue -18.0, KCNK9 inh inactive, KCNQ1 pot inactive and KCC2 mod -0.391.
Screening CN1CCN(c2ccc(CNS(=O)(=O)Cc3cccc(C(F)(F)F)c3)cc2)CC1 returned KCNQ1 block inactive, KCNK3 block inactive, hERG rescue -20.9, KCNK9 inh inactive, KCNQ1 pot inactive and KCC2 mod 0.642.
`CCS(=O)(=O)N1CCN(C(=O)c2cc(OC)cc(OC)c2)CC1` gave KCNQ1 block inactive, KCNK3 block inactive, hERG rescue 2.0, KCNK9 inh inactive and KCNQ1 pot inactive.
For Cn1cc(/C=C2\SC(=S)N(NC(=O)c3ccccc3)C2=O)c2ccccc21 the results were KCNQ1 block inactive, KCNK3 block inactive, hERG rescue 9.5*, KCNK9 inh inactive, KCNQ1 pot inactive and KCC2 mod -2.55.
`Cc1nc2ccccc2c2oc(C(=O)NCC3COc4ccccc4O3)cc12` (centres undefined) gave KCNQ1 block inactive, KCNK3 block -10.2*, hERG rescue -17.2, KCNK9 inh inactive, KCNQ1 pot inactive and KCC2 mod -3.16.
`Clc1ccc(-c2c[n+](Cc3ccc(Cl)cc3Cl)c3n2CCCCC3)cc1` gave KCNQ1 block 7*, KCNK3 block inactive, hERG rescue -20.3, KCNK9 inh inactive and KCNQ1 pot inactive.
`COc1cc(/C=C/C(=O)c2ccc3c(c2)OCO3)cc(Cl)c1O` gave KCNQ1 block 6*, KCNK3 block inactive, hERG rescue -11.8, KCNK9 inh -7.04* and KCNQ1 pot inactive.
Screening CC1(C)CC(=O)C2=C(C1)NC1=C(C(=O)c3ccccc31)C2c1cc([N+](=O)[O-])ccc1O (centres undefined) returned KCNQ1 block 6*, KCNK3 block inactive, hERG rescue -12.8, KCNK9 inh inactive, KCNQ1 pot inactive and KCC2 mod -0.204.
Screening Cc1scc(C(=O)NNC(=S)NC(C)c2ccccc2)c1C (centres undefined) returned KCNQ1 block inactive, KCNK3 block inactive, hERG rescue -4.6, KCNK9 inh inactive, KCNQ1 pot inactive and KCC2 mod -0.709.
Screening Cc1cccc(C)c1NC(=S)N/N=C/c1ccc(OCCC(C)C)cc1 returned KCNQ1 block inactive, KCNK3 block inactive, hERG rescue -9.1, KCNK9 inh inactive, KCNQ1 pot inactive and KCC2 mod 0.529.
Screening COc1ccc(/C=N/NC(=O)c2cc(C)oc2C)cc1OCc1ccccc1 returned KCNQ1 block inactive, KCNK3 block inactive, hERG rescue -10.8, KCNK9 inh -6.69* and KCNQ1 pot inactive.
`CC1C(=O)C(C)C(c2ccc(Br)cc2)NC1c1ccc(Br)cc1` (centres undefined) gave KCNQ1 block 6*, KCNK3 block inactive, hERG rescue -9.4, KCNK9 inh inactive and KCNQ1 pot inactive.
For CCc1cc(C(c2cccc(OC)c2)N2CCOCC2)c(NC(=O)c2ccccc2)s1 (centres undefined) the results were KCNQ1 block inactive, KCNK3 block inactive, hERG rescue -14.0, KCNK9 inh inactive, KCNQ1 pot inactive and KCC2 mod -0.0711.
`COc1ccc(S(=O)(=O)NC2(C(F)(F)F)N=C(c3ccccc3)NC2=O)cc1` (centres undefined) gave KCNQ1 block inactive, KCNK3 block inactive, hERG rescue -5.4, KCNK9 inh -7.94*, KCNQ1 pot inactive and KCC2 mod -0.0127.
For NC(N)=NN=C1CCCCCCCCCCC1 the results were KCNQ1 block 7*, KCNK3 block inactive, hERG rescue -25.6, KCNK9 inh inactive, KCNQ1 pot inactive and KCC2 mod -0.248.
`CC(C)c1nc(SCC(=O)Nc2ccc([N+](=O)[O-])cc2Br)n[nH]1` gave KCNQ1 block inactive, KCNK3 block inactive, hERG rescue 8.6*, KCNK9 inh inactive, KCNQ1 pot inactive and KCC2 mod 0.786.
Cc1nc(N2CCCCC2)c2c(C)c(C(=O)Nc3ccccc3C(F)(F)F)sc2n1 was read as KCNQ1 block inactive, KCNK3 block inactive, hERG rescue -2.5, KCNK9 inh inactive, KCNQ1 pot inactive and KCC2 mod -0.0363.
S=C(Nc1ccccc1)Nc1cc(Cl)ccc1Oc1ccccc1 was read as KCNQ1 block 9*, KCNK3 block inactive, hERG rescue -6.7, KCNK9 inh inactive and KCNQ1 pot inactive.
For CN(CC(=O)Nc1cccc(F)c1)CC(=O)Nc1ccccc1[N+](=O)[O-] the results were KCNQ1 block inactive, KCNK3 block inactive, hERG rescue -14.1, KCNK9 inh inactive, KCNQ1 pot inactive and KCC2 mod 0.00692.
CCCCOC(=O)c1ccc(NC(=S)NC(=O)c2ccco2)cc1 was read as KCNQ1 block inactive, KCNK3 block inactive, hERG rescue -0.2, KCNK9 inh inactive and KCNQ1 pot 11*.
CCOC(=O)c1c(C)[nH]c(C)c1C(=O)COC(=O)/C=C/c1ccc(Cl)cc1 was read as KCNQ1 block inactive, KCNK3 block inactive, hERG rescue -7.0, KCNK9 inh inactive, KCNQ1 pot inactive and KCC2 mod -2.09.
C=C1C(=O)O[C@H]2C1CC[C@@](C)(O)C13C=CC(C)(C21)C1(C3)C(=O)O[C@@H]2C3C(C)=CCC3[C@](C)(O)C[C@H](OC(C)=O)C21 (some centres undefined) was read as KCNQ1 block inactive, KCNK3 block inactive, hERG rescue 5.9*, KCNK9 inh inactive, KCNQ1 pot inactive and KCC2 mod 0.641.
For CCOc1cccc(C(=O)NC(=S)Nc2ccccc2)c1 the results were KCNQ1 block inactive, KCNK3 block inactive, hERG rescue -5.4, KCNK9 inh inactive, KCNQ1 pot inactive and KCC2 mod 18.6*.
For O=C(O)c1ccc(NCCc2ccc(Cl)cc2)c([N+](=O)[O-])c1 the results were KCNQ1 block inactive, KCNK3 block inactive, hERG rescue -6.6, KCNK9 inh inactive, KCNQ1 pot inactive and KCC2 mod -0.442.
Screening O=C(/C=C/c1ccccc1)CC(=O)c1ccccc1 returned KCNK3 block inactive.
Screening O=C(c1ccc2nc3ccccc3c(=O)n2c1)N1CCN(Cc2ccc3c(c2)OCO3)CC1 returned KCNQ1 block inactive, KCNK3 block inactive, hERG rescue -10.9, KCNK9 inh inactive, KCNQ1 pot inactive and KCC2 mod 2.3.
For COc1cccc(C(=O)C2CCCN(Cc3ccc(OC)c(Cn4cncn4)c3)C2)c1 (centres undefined) the results were KCNQ1 block inactive, KCNK3 block inactive, hERG rescue -14.7, KCNK9 inh inactive, KCNQ1 pot inactive and KCC2 mod 0.739.
`Cc1ccc(C(=O)CCC2CCCC2=O)cc1` (centres undefined) gave KCNQ1 block inactive, KCNK3 block inactive, hERG rescue -0.4, KCNK9 inh inactive, KCNQ1 pot inactive and KCC2 mod 1.26.
Screening Cc1ccc(/C=C2/SC(=S)N(CCCC(=O)Nc3cc([N+](=O)[O-])ccc3O)C2=O)cc1 returned KCNQ1 block 7*, KCNK3 block inactive, hERG rescue -6.2, KCNK9 inh inactive and KCNQ1 pot inactive.
